In ChEMBL document CHEMBL1132248, “2,4-Diphenyl furan diamidines as novel anti-Pneumocystis carinii pneumonia agents” (J Med Chem, 1999):
“And” between values parts separate entries of the source, which are not always exact repeats. Equal values may be shown once.

Tests used:
[1] = system: Rattus norvegicus; test: Percentage control of Pneumocystis carinii pneumonia in immunosuppressed rat at 10 uM/Kg/d administered intravenously; assay type: functional
Outline: (§1)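 Immunosuppressed rats with Pneumocystis carinii pneumonia were given test agent intravenously. The read-out was cysts per g of lung tissue, expressed as percent of pooled saline-treated controls (n = 46). Values below 1% of control fall within experimental error.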

[2] = system: Rattus norvegicus; test: Toxicity in immunosuppressed rat after administration of 10 uM/Kg/d.; assay type: organism-based; details: in vivo
Outline: (§2)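 Immunosuppressed rats with Pneumocystis carinii pneumonia; compounds given intravenously at the daily dose named in each line. Toxicity scored on a five-level scale from 0 to 5+; the paper calls the scores anecdotal rather than definitive. The same study scored lung cysts per gram against pooled saline controls (n = 46).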

[3] = The compound was tested for the increase in thermal melting of d(CGCGAATTCGCG)2.
[4] = system: Nucleic Acid
[5] = system: Rattus norvegicus; test: Percentage control of Pneumocystis carinii pneumonia in immunosuppressed rat at 22 uM/Kg/d administered intravenously; assay type: functional; outline: as §1
[6] = system: Nucleic Acid; remark: listed apart in the source
[7] = system: Rattus norvegicus; test: Toxicity in immunosuppressed rat after administration of 1 uM/Kg/d.; assay type: organism-based; details: in vivo; outline: as §2
[8] = system: Rattus norvegicus; test: Percentage control of Pneumocystis carinii pneumonia in immunosuppressed rat at 1 uM/Kg/d administered intravenously; assay type: functional; outline: as §1
[9] = system: Rattus norvegicus; test: Percentage control of Pneumocystis carinii pneumonia in immunosuppressed rat at 10 uM/Kg/d administered intravenously.; assay type: functional; outline: as §1
[10] = system: Rattus norvegicus; test: Toxicity in immunosuppressed rat after administration of 10 uM/Kg/d; assay type: organism-based; details: in vivo; outline: as §2
[11] = system: Rattus norvegicus; test: Toxicity in immunosuppressed rat after administration of 0.2 5 uM/Kg/d; assay type: organism-based; details: in vivo; outline: as §2
[12] = system: Rattus norvegicus; test: Percentage control of Pneumocystis carinii pneumonia in immunosuppressed rat at 20 uM/Kg/d administered intravenously; assay type: functional; outline: as §1
[13] = system: Rattus norvegicus; test: Percentage control of Pneumocystis carinii pneumonia in immunosuppressed rat at 0.25 uM/Kg/d administered intravenously; assay type: functional; outline: as §1
[14] = system: Rattus norvegicus; test: Toxicity in immunosuppressed rat after administration of 1 uM/kg/day; assay type: organism-based; details: in vivo; outline: as §2
[15] = system: Rattus norvegicus; test: Percentage control of Pneumocystis carinii pneumonia in immunosuppressed rat at 5 uM/Kg/d administered intravenously; assay type: functional; outline: as §1
[16] = system: Rattus norvegicus; test: Toxicity in immunosuppressed rat after administration of 5 uM/Kg/d; assay type: organism-based; details: in vivo; outline: as §2

Row | SMILES | Control [1] | Toxicity [2] | ΔTm [3] | ΔTm [4] | other results
1 | Cc1oc(-c2ccc(/C(N)=N\C(C)C)cc2)c(C)c1-c1ccc(/C(N)=N\C(C)C)cc1.Cl.Cl | 24.43% | 0 | 5.4 | 12.5 | –
2 | N=C(N)c1ccc(OCCCCCOc2ccc(C(=N)N)cc2)cc1 [PENTAMIDINE] | – | – | 4.8 | – | Control [5]: 2.3%; ΔTm [6]: 12.6
3 | c1cc(-c2coc(-c3ccc(C4=NCCN4)cc3)c2)ccc1C1=NCCN1 | – | – | 7.2 | 16.8 | –
4 | Cl.Cl.N=C(NC1CCCC1)c1ccc(-c2coc(-c3ccc(C(=N)NC4CCCC4)cc3)c2)cc1 | 0.16% | 0 | 13.6 | 20.4 | Toxicity [7]: 0; Control [8]: 1.79%
5 | Cl.Cl.N=C(NC1CC1)c1ccc(-c2coc(-c3ccc(C(=N)NC4CC4)cc3)c2)cc1 | – | 0 | 10.9 | 23.2 | Control [9]: 0.01%
6 | Cc1oc(-c2ccc(C(=N)N)cc2)c(C)c1-c1ccc(C(=N)N)cc1.Cl.Cl | 0.89% | – | 6.5 | 17 | –
7 | CC(C)C/N=C(/N)c1ccc(-c2coc(-c3ccc(/C(N)=N\CC(C)C)cc3)c2)cc1 | – | – | 9.3 | 20.4 | –
8 | Cl.Cl.N=C(N)c1ccc(-c2coc(-c3ccc(C(=N)N)cc3)c2)cc1 | 0.3% | – | 9.1 | 19 | Toxicity [10]: 0
9 | CC(C)/N=C(/N)c1ccc(-c2coc(-c3ccc(/C(N)=N\C(C)C)cc3)c2)cc1.Cl.Cl | 0.04% and 0.08% | – | 10.9 | 17.6 | Toxicity [11]: 0; Control [12]: 0%; Control [13]: 110.5%; Toxicity [10]: 0; Toxicity [14]: 0; Control [15]: 0.08%; Toxicity [16]: 0
